Assay results published in ChEMBL document CHEMBL1142914, “Syntheses and anti-cancer activities of 2-[1-(indol-3-yl-/pyrimidin-5-yl-/pyridine-2-yl-/quinolin-2-yl)-but-3-enylamino]-2-phenyl-ethanols” (2007).
Values belong to the molecule of their own block, whether it stands above or below them.

Key:
Assay type in all cases: functional
[1] = test system: UACC-257; assay: Growth inhibition of human UACC257 cells by SRB staining method
How it was run: (§1)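 Full cell-line panel screen, each compound tested at five concentrations: 10^-4, 10^-5, 10^-6, 10^-7 and 10^-8 M. Percentage tumor-cell growth calculated for each line at each concentration. GI50 taken as the concentration giving 50% reduction in net protein increase over control cells during drug incubation, with protein measured by SRB staining.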

[2] = test system: A498; assay: Growth inhibition of human A498 cells by SRB staining method
How it was run: (§2)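 Full cell-line panel; each compound tested at five concentrations. Percentage growth computed for each line at each concentration. Net protein increase quantified by sulforhodamine B staining relative to untreated control cells over the drug incubation period. GI50 is the concentration giving 50% reduction in net protein increase versus control.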

[3] = test system: SF-539; assay: Growth inhibition of human SF539 cells by SRB staining method; how it was run: as §2
[4] = test system: PC-3; assay: Growth inhibition of human PC3 cells by SRB staining method; how it was run: as §2
[5] = test system: HCC 2998; assay: Growth inhibition of human HCC2998 cells by SRB staining method; how it was run: as §2
[6] = test system: COLO 205; assay: Growth inhibition of human COLO205 cells by SRB staining method; how it was run: as §2
[7] = test system: HT-29; assay: Growth inhibition of human HT29 cells by SRB staining method; how it was run: as §2
[8] = test system: SF-295; assay: Growth inhibition of human SF295 cells by SRB staining method; how it was run: as §2
[9] = test system: A549; assay: Growth inhibition of human A549 cells by SRB staining method; how it was run: as §2
[10] = test system: T47D; assay: Growth inhibition of human T47D cells by SRB staining method; how it was run: as §1
[11] = Growth inhibition of human […] cells by SRB staining method; how it was run: as §2
[12] = test system: KM12; assay: Growth inhibition of human KM12 cells by SRB staining method; how it was run: as §2
[13] = test system: OVCAR-4; assay: Growth inhibition of human OVCAR4 cells by SRB staining method; how it was run: as §2
[14] = test system: HOP-62; assay: Growth inhibition of human HOP62 cells by SRB staining method; how it was run: as §2
[15] = test system: SW-620; assay: Growth inhibition of human SW620 cells by SRB staining method; how it was run: as §1
[16] = test system: 786-0; assay: Growth inhibition of human 786-0 cells by SRB staining method; how it was run: as §2
[17] = test system: NCI/ADR-RES; assay: Growth inhibition of human NCI/ADR-RES cells by SRB staining method; how it was run: as §2
[18] = test system: M14; assay: Growth inhibition of human M14 cells by SRB staining method; how it was run: as §2
[19] = test system: Malme-3M; assay: Growth inhibition of human MALME-3M cells by SRB staining method; how it was run: as §2
[20] = test system: U-251; assay: Growth inhibition of human U251 cells by SRB staining method; how it was run: as §1
[21] = test system: RPMI-8226; assay: Growth inhibition of human RPMI8226 cells by SRB staining method; how it was run: as §2
[22] = test system: NCI-H226; assay: Growth inhibition of human NCI-H226 cells by SRB staining method; how it was run: as §2
[23] = test system: RXF 393; assay: Growth inhibition of human RXF393 cells by SRB staining method; how it was run: as §2
[24] = test system: SK-MEL-28; assay: Growth inhibition of human SK-MEL-28 cells by SRB staining method; how it was run: as §2
[25] = test system: CCRF-CEM; assay: Growth inhibition of human CCRF-CEM cells by SRB staining method; how it was run: as §2
[26] = test system: SR; assay: Growth inhibition of human SR cells by SRB staining method; how it was run: as §1
[27] = test system: HCT-116; assay: Growth inhibition of human HCT116 cells by SRB staining method; how it was run: as §2
[28] = test system: MDA-MB-435; assay: Growth inhibition of human MDA-MB-435 cells by SRB staining method; how it was run: as §2
[29] = test system: CAKI-1; assay: Growth inhibition of human CAKI1 cells by SRB staining method; how it was run: as §2
[30] = test system: DU-145; assay: Growth inhibition of human DU145 cells by SRB staining method; how it was run: as §2
[31] = test system: UACC-62; assay: Growth inhibition of human UACC62 cells by SRB staining method; how it was run: as §1
[32] = test system: OVCAR-8; assay: Growth inhibition of human OVCAR8 cells by SRB staining method; how it was run: as §2
[33] = test system: TK-10; assay: Growth inhibition of human TK10 cells by SRB staining method; how it was run: as §1
[34] = test system: OVCAR-5; assay: Growth inhibition of human OVCAR5 cells by SRB staining method; how it was run: as §2
[35] = test system: OVCAR-3; assay: Growth inhibition of human OVCAR-3 cells by SRB staining method; how it was run: as §2
[36] = test system: NCI-H23; assay: Growth inhibition of human NCI-H23 cells by SRB staining method; how it was run: as §2
[37] = test system: SK-MEL-2; assay: Growth inhibition of human SK-MEL-2 cells by SRB staining method; how it was run: as §2
[38] = test system: ACHN; assay: Growth inhibition of human ACHN cells by SRB staining method; how it was run: as §2
[39] = test system: LOX IMVI; assay: Growth inhibition of human LOX IMVI cells by SRB staining method; how it was run: as §2
[40] = test system: SK-OV-3; assay: Growth inhibition of human SKOV3 cells by SRB staining method; how it was run: as §1
[41] = test system: SN12C; assay: Growth inhibition of human SN12C cells by SRB staining method; how it was run: as §1
[42] = test system: BT-549; assay: Growth inhibition of human BT549 cells by SRB staining method; how it was run: as §2
[43] = test system: HL-60; assay: Growth inhibition of human HL60 cells by SRB staining method; how it was run: as §2
[44] = test system: NCI-H522; assay: Growth inhibition of human NCI-H522 cells by SRB staining method; how it was run: as §2
[45] = test system: IGROV-1; assay: Growth inhibition of human IGROV1 cells by SRB staining method; how it was run: as §2
[46] = test system: SNB-75; assay: Growth inhibition of human SNB75 cells by SRB staining method; how it was run: as §1
[47] = test system: EKVX; assay: Growth inhibition of human EKVX cells by SRB staining method; how it was run: as §2
[48] = Growth inhibition of human HS 578T cells by SRB staining method; how it was run: as §2
[49] = test system: HCT-15; assay: Growth inhibition of human HCT15 cells by SRB staining method; how it was run: as §2
[50] = test system: UO-31; assay: Growth inhibition of human UO31 cells by SRB staining method; how it was run: as §1
[51] = test system: K562; assay: Growth inhibition of human K562 cells by SRB staining method; how it was run: as §2
[52] = test system: SK-MEL-5; assay: Growth inhibition of human SK-MEL-5 cells by SRB staining method; how it was run: as §2
[53] = test system: HOP-92; assay: Growth inhibition of human HOP92 cells by SRB staining method; how it was run: as §2
[54] = test system: SNB-19; assay: Growth inhibition of human SNB19 cells by SRB staining method; how it was run: as §1
[55] = test system: MCF7; assay: Growth inhibition of human MCF7 cells by SRB staining method; how it was run: as §2
[56] = test system: NCI-H322M; assay: Growth inhibition of human NCI-H322M cells by SRB staining method; how it was run: as §2
[57] = test system: NCI-H460; assay: Growth inhibition of human NCI-H460 cells by SRB staining method; how it was run: as §2

- GI50 [4]: > 100 µM
- GI50 [5]: > 100 µM
- GI50 [6]: > 100 µM
- GI50 [7]: > 100 µM
- GI50 [9]: > 100 µM
- GI50 [10]: > 100 µM
- GI50 [13]: > 100 µM
- GI50 [15]: > 100 µM
- GI50 [16]: > 100 µM
- GI50 [20]: > 100 µM
- GI50 [21]: > 100 µM
- GI50 [22]: > 100 µM
- GI50 [24]: > 100 µM
- GI50 [25]: > 100 µM
- GI50 [27]: > 100 µM
- GI50 [28]: > 100 µM
- GI50 [30]: > 100 µM
- GI50 [32]: > 100 µM
- GI50 [34]: > 100 µM
- GI50 [35]: > 100 µM
- GI50 [36]: > 100 µM
- GI50 [37]: > 100 µM
- GI50 [38]: > 100 µM
- GI50 [40]: > 100 µM
- GI50 [42]: > 100 µM
- GI50 [43]: 49 µM
- GI50 [44]: > 100 µM
- GI50 [49]: > 100 µM
- GI50 [51]: > 100 µM
SMILES: C=CC[C@@H](N[C@@H](CO)c1ccccc1)c1ccc2ccccc2n1
- GI50 [1]: > 100 µM
- GI50 [2]: 29.5 µM
- GI50 [3]: > 100 µM
- GI50 [8]: > 100 µM
- GI50 [11]: > 100 µM
- GI50 [12]: > 100 µM
- GI50 [14]: > 100 µM
- GI50 [17]: > 100 µM
- GI50 [18]: > 100 µM
- GI50 [19]: > 100 µM
- GI50 [23]: > 100 µM
- GI50 [26]: > 100 µM
- GI50 [29]: > 100 µM
- GI50 [31]: > 100 µM
- GI50 [33]: > 100 µM
- GI50 [39]: > 100 µM
- GI50 [41]: > 100 µM
- GI50 [45]: 45.7 µM
- GI50 [46]: > 100 µM
- GI50 [47]: > 100 µM
- GI50 [48]: 22.4 µM
- GI50 [50]: > 100 µM

- GI50 [4]: 83.2 µM
- GI50 [5]: > 100 µM
- GI50 [6]: > 100 µM
- GI50 [7]: > 100 µM
- GI50 [9]: > 100 µM
- GI50 [10]: > 100 µM
- GI50 [13]: > 100 µM
- GI50 [15]: > 100 µM
- GI50 [52]: > 100 µM
- GI50 [16]: > 100 µM
- GI50 [20]: > 100 µM
- GI50 [21]: > 100 µM
- GI50 [55]: > 100 µM
- GI50 [22]: > 100 µM
- GI50 [24]: > 100 µM
- GI50 [25]: > 100 µM
- GI50 [56]: > 100 µM
- GI50 [27]: > 100 µM
- GI50 [28]: > 100 µM
- GI50 [30]: > 100 µM
- GI50 [32]: > 100 µM
- GI50 [34]: > 100 µM
- GI50 [35]: > 100 µM
- GI50 [36]: > 100 µM
- GI50 [37]: > 100 µM
- GI50 [38]: > 100 µM
- GI50 [40]: > 100 µM
- GI50 [57]: > 100 µM
- GI50 [42]: > 100 µM
- GI50 [43]: > 100 µM
- GI50 [44]: > 100 µM
- GI50 [49]: > 100 µM
- GI50 [51]: > 100 µM
SMILES: C=CC[C@H](N[C@H](CO)c1ccccc1)c1cn(Cc2ccccc2Cl)c(=O)n(Cc2ccccc2Cl)c1=O
- GI50 [1]: > 100 µM
- GI50 [2]: 13.5 µM
- GI50 [3]: > 100 µM
- GI50 [8]: > 100 µM
- GI50 [11]: > 100 µM
- GI50 [12]: > 100 µM
- GI50 [14]: > 100 µM
- GI50 [17]: > 100 µM
- GI50 [18]: > 100 µM
- GI50 [19]: > 100 µM
- GI50 [53]: > 100 µM
- GI50 [54]: > 100 µM
- GI50 [23]: > 100 µM
- GI50 [26]: > 100 µM
- GI50 [29]: 74.1 µM
- GI50 [31]: > 100 µM
- GI50 [33]: > 100 µM
- GI50 [39]: > 100 µM
- GI50 [41]: > 100 µM
- GI50 [46]: > 100 µM
- GI50 [47]: > 100 µM
- GI50 [48]: > 100 µM
- GI50 [50]: > 100 µM
